# Source: PubChem BioAssay
# The sample as a whole holds a higher share of hits than the screen did.
# PTEN del growth: suppresses growth of cells with PTEN deletion. HCT116 PTEN-null viability, CellTiter-Glo, 60 h; hits give low values. viability, % at 10 µM. 1.2% of 140,000 active;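 active = viability at or below a set limit, 4 SD under the median of all tested compounds, cut at about 3.7% in these data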;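 note: PTEN knockout HCT116 line with beta catenin targeted HCT116 as companion control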
# bCat KO growth: beta-catenin-lacking colon tumor cell growth suppression; 1.5% of 140,000 active; viability, % at 10 µM; AID 818; HCT116 beta-catenin knockout viability, CellTiter-Glo, 60 h; hits give low values;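 active = viability at or under a set limit, the compound median less 4 SD, cut at about 6% in these data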;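 note: 0% = Hyamine 1622 control at 20 µM and 100% = untreated cell control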
# Lung fibro prol: blocks proliferation of human lung fibroblasts; AID 719; 1.1% of 85,000 active; LL 47 human lung fibroblast viability, ATP luminescence; hits give low values; viability, % at 10 µM;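 active = viability at or below 50% in the single dose screen; inactive = viability above 50%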;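 note: compound exposure lasted 72 h before the ATP readout; 100% = median luminescence of untreated cell-only wells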
#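 Benchmarks: Cell-only wells, no compound | Test system: LL 47 human lung fibroblasts, passage 12 or lower | Input: 1,150 cells/well | Measured by: CellTiter-Glo luminescence measuring cellular ATP | Medium: IMEM, 15% FBS supplement | Schedule: Overnight attachment after seeding, then 72 h compound exposure at 37 °C | Doses: Compound addition at 0.1% DMSO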
# H69AR growth 86K: growth inhibitors of human H69AR lung tumor cells | H69AR lung tumor viability, ATP luminescence, 72 h; hits give low values | viability, % at 10 µM | 6% of 85,000 active;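 active = viability at or below 40%; inactive = viability above 40%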;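 note: multidrug resistant small cell line overexpressing MRP-1 efflux transporter; 100% = mean luminescence of untreated control wells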
# HUVEC inhibit: human endothelial cell proliferation inhibition; viability, % at 10 µM (by protocol); 1.1% of 86,000 active; HUVEC proliferation, CellTiter-Glo luminescence, 72 h; hits give low values;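 active = viability at or below 30%; inactive = viability above 30%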;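 note: 100% = median luminescence of DMSO-only cell control wells on each plate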
# An asterisk follows results filed as active; . = no result given.
SMILES,PTEN del growth,bCat KO growth,Lung fibro prol,H69AR growth 86K,HUVEC inhibit
Cc1ccccc1CS(=O)(=O)c1cnc2ccccc2n1,8,15,76,16*,74
COc1cc2ccc(=O)oc2c(O)c1OCC=C(C)C,93,80,100,37*,88
O=C(Oc1ccccc1-c1nnco1)c1ccc(Cl)cc1,88,55,34*,43,98
CCOc1ccc(C(=O)NCCn2cc(SCC(=O)Nc3cc(C)on3)c3ccccc32)cc1,81,81,97,33*,84
COc1cccc(C2C=C(c3ccc(OC)cc3OC)Nc3nnnn32)c1 (centres undefined),9,10,62,15*,64
CN(C)c1cc(-c2ccccc2)nc(N)n1,48,55,92,40*,72
Cc1cc(S(=O)(=O)Nc2cccnc2)c(C)s1,94,92,103,106,90
CCOc1ccc2c(C)nc(NC3=NC(C)(C)C=C(C)N3)nc2c1,9,12,83,94,79
O=C(CSc1nc2ccccc2o1)Nc1cc(C(F)(F)F)ccc1N1CCOCC1,77,72,.,.,.
COc1ccccc1N1C(=O)C2ON(c3ccccc3)C(c3ccc(N(C)C)cc3)C2C1=O (centres undefined),94,99,107,11*,81
CCCc1cc(C(=O)NCc2ccccc2)no1,65,62,105,88,102
O=C(COC(=O)C1COc2ccccc2O1)NC1CCS(=O)(=O)C1 (centres undefined),114,94,96,98,93
Cc1cccnc1NC(=O)c1c(O)c2ccccc2n(C)c1=O,97,89,94,5.4*,115
COc1ccccc1N1CCN(C(=O)c2ccc3c(=O)n(Cc4ccco4)c(=S)[nH]c3c2)CC1,60,67,99,73,90
Cc1nnc(Sc2nc3ccccc3o2)c2ccccc12,16,18,94,6.8*,80
Cc1oc(C(C)(C)C)cc1C(=O)Nc1cccc(/C=C\C(=O)O)c1,100,97,.,.,.
Cc1ccc(C)c(NC(=O)c2ccccc2O)c1,81,82,97,19*,81
Cc1nc(NC(=O)c2ccccc2)sc1-c1csc(N)n1,44,34,84,30*,55
CC(=O)n1cc(Nc2ccccc2C(=O)O)c2ccccc21,84,94,101,54,105
COc1nnc(-c2ccc(N3CCOCC3)c(NC(=O)C3CCCCC3)c2)c2ccccc12,91,88,.,.,.
COC(=O)c1c(-c2ccc(Br)cc2)noc1N,38,49,80,29*,89
COc1ccc(C2Nc3ccc4ccccc4c3-c3c2c(=O)oc2ccccc32)cc1 (centres undefined),1.5*,3.2*,.,.,.
CC1CCN(S(=O)(=O)c2ccc(S(=O)(=O)NCc3ccccc3)cc2)CC1,46,51,90,38*,76
CCCC(=O)Nc1cccc(-c2nc3ccccc3o2)c1,95,93,97,100,98
CNC(=O)c1nn(-c2ccc(C)cc2)ccc1=O,89,98,.,.,.
SMILES,PTEN del growth,bCat KO growth,Lung fibro prol,H69AR growth 86K,HUVEC inhibit
COc1ccc(OC)c(C(=O)c2coc3ccc(O)cc23)c1,106,98,99,24*,78
CCOC(=O)N1CCN(S(=O)(=O)c2ccc(C(=O)Nc3nc4ccccc4s3)cc2)CC1,73,68,84,13*,68
O=C(Cn1ncc2c1-c1ccccc1OC2)Nc1cccc(Cl)c1,77,83,90,47,83
O=C(Cn1ncc(Cl)c(Cl)c1=O)c1ccc(Cl)cc1,2.0*,1.7*,2.6*,1.4*,2.6*
N=c1c2c(-c3ccccc3)c(-c3ccccc3)oc2ncn1CCCN1CCOCC1,43,41,79,46,8.9*
O=C(Cn1ncc(Cl)c(Cl)c1=O)NCC1CCCCC1,1.5*,1.8*,.,.,.
Cc1oc(-c2cccc(Cl)c2)nc1CN1CCC(C(=O)N2CCN(c3ccccn3)CC2)CC1,.,.,74,33*,35
O=C(N/N=C/c1c[nH]c2ccccc12)c1cccc([N+](=O)[O-])c1,79,89,.,.,.
CCCN(CCC)S(=O)(=O)c1ccc(C(=O)Nc2nnc(CSC)o2)cc1,24,36,84,32*,61
CCc1c(C)nc2ncnn2c1N1CCCC(C(=O)NCc2ccco2)C1 (centres undefined),98,95,101,78,98
COc1ccc(-n2c(-c3cccc(C)c3[N+](=O)[O-])n[nH]c2=S)cc1,85,86,.,.,.
